Screens: PubChem, several laboratories
This is one part of a sample in which hits are shown more often than they occur.
Jurkat NFkB inh – inhibitors of the PMA/ionomycin-induced NF-kB reporter in Jurkat cells | PMA/ionomycin-induced NF-kB luciferase reporter, luminescence | inhibition, % at 4 µM | hit rate 0.53% among 330,000 | AID 435003; in the data active = inhibition above about 50%
UPR CHOP act – apoptotic UPR (CHOP) activation | CHO-CHOP luciferase reporter, luminescence; percent of tunicamycin response over DMSO baseline | activation, % at 10 µM | hit rate 0.34% among 330,000;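 active = at 10 µM dose, activation of 40% or more, normalized to positive control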;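 also: 100% = tunicamycin at 10 µg/mL and 0% = DMSO alone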
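Evaluation: % reporter activation, DMSO baseline versus tunicamycin full activation; System: CHO-CHOP luciferase reporter cell line; Input: 500 cells/well; Incubation: 6 h compound treatment, 37 °C; Measured by: Steady-Glo luciferase luminescence; Dosing: one dose, 10 µM in 0.5% DMSO; Buffer or medium: F12 medium, 10% FBS; Benchmarks: positive tunicamycin 10 µg/mL, negative DMSO alone.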
697 NFkB inh – inhibitors of the PMA/ionomycin-induced NF-kB reporter in 697 B cells. 697 B-cell NF-kB luciferase reporter, 16 h. inhibition, % at 4 µM. hit rate 0.33% among 330,000; in the data active = inhibition above about 35%
XBP1 UPR activ – activators of adaptive arm of unfolded protein response (XBP1); activation, % at 20 µM; CHO-XBP1 luciferase reporter, IRE1-XBP1 UPR activation, luminescence; percent of tunicamycin response, DMSO as zero; AID 463104; hit rate 0.33% among 330,000;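 active = versus positive control, 20 µM dose yields 30% or more activation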;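 also: 100% = tunicamycin at 10 µg/mL and 0% = DMSO only wells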
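Material: CHO-XBP1 cells stably carrying IRE1-XBP1-driven luciferase reporter | Medium: F12 with 10% serum | Compound dosing: 20 µM single concentration, DMSO 1% | Incubation: Overnight seeding at 37 °C, 6 h compound treatment at 37 °C | Detection: Steady-Glo luminescence read | Read-out basis: % activation of reporter signal versus tunicamycin and DMSO controls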
CHOP inh – inhibitors of CHOP induction in ER stress response. CHO-K1 CHOP-promoter luciferase, tunicamycin-induced, 15-18 h. inhibition, % at 10 µM. hit rate 3.8% among 220,000;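 active = compounds that reduced the stress-induced luciferase reporter signal by more than about 70% of percent inhibition, limit read from the data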;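 also: 0% = tunicamycin plus vehicle and 100% = wells without tunicamycin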
The depositor's hits bear a star; / = not tested or not shown.

SMILES	Jurkat NFkB inh	UPR CHOP act	697 NFkB inh	XBP1 UPR activ	CHOP inh
Cc1cc(C(=O)COc2ccccc2C(N)=O)c(C)n1CC1CCCO1 (stereo not given)	44.7	6.3	24.6	-2.5	46.2
CCC(CC)C(=O)Nc1cc(C)c2c(=O)oc3ccccc3c2n1	-3.3	3.9	4.4	3.3	78.6*
Fc1ccc(NC(=S)NCCc2ccc(Cl)cc2)cc1	-17.3	3.8	-35.1	0.7	24.8
CCCC1CCC(c2ccc(/C(N)=N/O)cc2)CC1 (stereo not given)	-14.1	2.7	-3.6	4.5	81.1*
Cc1ccc(S(=O)(=O)N2CCC(N3CCN(C)CC3)CC2)cc1Cl	-29.3	1.1	-29.5	2.0	/
COc1ccc(COc2cc(-c3cccc(OC)c3)nc3ccc(NC(C)=O)cc23)cc1	1.3	1.7	1.1	0.1	14.3
Cc1cccc(-c2nnc3sc(-c4ccccc4C)nn23)c1	-6.8	1.9	-38.7	2.5	83.2*
O=c1c2ccccc2sn1-c1nccs1	/	/	/	/	93.8*
COc1cc(C(=O)NCCc2ccc(S(N)(=O)=O)cc2)ccc1OCc1c(C)noc1C	0.5	0.5	17.8	1.5	/
COc1cccc(NCc2cc3c(C(C)(C)C)nn(-c4ccccc4)c3[nH]c2=O)c1	-5.4	2.3	-32.8	2.5	71.2*
C=CCn1c(-c2csc(-c3ccc(Cl)cc3)n2)n[nH]c1=S	-5.5	-1.2	10.9	3.0	71.8*
CC(C)(C)C(=O)/C=C/c1ccc(Oc2ccccc2)cc1	/	/	/	/	-22.7
COc1ccc(/C=C(\C#N)C(=O)OCCNC(=O)c2ccncc2)cc1	-0.5	-1.4	9.0	-2.6	10.5
O=[N+]([O-])c1nn(-c2ccc3c(c2)OCCO3)n(O)c1=NC1CCCCC1	-24.6	3.7	-43.0	-0.8	86.9*
COc1ccc(C(=O)Nc2cccc(S(=O)(=O)NC3=NCCC3)c2)cc1OC	-8.0	1.4	-7.5	-0.4	/
COc1cc(NC(=O)c2ccco2)c(OC)cc1NC(=O)CCC(=O)Nc1cc(C)cc(C)c1	-1.3	-1.0	-7.3	-0.4	75.6*
Cc1ccc(Oc2ccccc2NC(=O)C2=COCCO2)cc1	3.3	-0.1	-20.2	-0.4	/
CCCCCSc1nc2c(c(=O)[nH]c(=O)n2C)n1C(C)C	6.1	4.5	-5.7	14.1	88.5*
CCOC(=O)c1sc(Nc2nc3c(OC)cccc3s2)nc1C	-39.9	4.1	-81.1	4.2	72.6*
Cc1ccc(Oc2cc(NC(=O)CCCn3nc([N+](=O)[O-])cc3C)cc([N+](=O)[O-])c2)cc1	10.7	1.5	22.5	-0.1	73.4*
CSC1=NC(=O)/C(=C\c2cccc3ccccc23)S1	1.8	1.4	19.3	1.0	103.1*
COc1ccc(-n2c(-c3ccccc3)nnc2-c2ccc(Cl)cc2)cc1	-3.2	-1.4	19.4	-4.2	6.7
Nc1nc(N)nc(-c2cccc(Cl)c2)n1	-26.7	4.8	-20.8	6.5	/
Cc1cc(C(=O)N/N=C/c2cc(Br)cc(Br)c2OC(=O)c2cccc(F)c2)n[nH]1	-0.3	-1.4	4.5	2.5	92.2*
O=C(COc1ccc(S(=O)(=O)NC2CCCCC2)cc1Cl)Nc1ccc2c(c1)OCO2	-6.3	1.7	-2.4	-0.4	85.6*
SMILES	Jurkat NFkB inh	UPR CHOP act	697 NFkB inh	XBP1 UPR activ	CHOP inh
CC(C)c1nc(N2CCN(C(=O)c3ccco3)CC2)c2c3c(sc2n1)CCCC3	-1.5	3.9	-7.5	-3.5	73.8*
CN(C)CCCN(C(=O)c1ccc(S(=O)(=O)N(C)C2CCCCC2)cc1)c1nc2ccc(F)cc2s1	-7.1	1.5	-2.7	2.2	/
CC1(C)Cc2c(cnn2-c2cccc(F)c2)C(NC(=O)c2ccc(=O)[nH]n2)C1 (stereo not given)	-5.2	-1.9	-5.3	-1.6	/
CCOC(=O)c1cc(CC)sc1NC(=O)c1ccc(N2CCOCC2)c([N+](=O)[O-])c1	-8.5	0.4	1.1	2.5	13.3
CC(=O)Nc1cccc(/C(C)=N/N2C(C)CCCC2C)c1 (stereo not given)	-24.9	0.3	-8.1	-4.9	/
O=C(CSc1nnc(CNc2ccc(F)cc2)o1)OC1CCCCC1	-7.0	2.1	-1.1	0.1	10.2
